Published values pooled from the literature.
Compare with care: the assays were run in different laboratories.
Target: Proto-oncogene tyrosine-protein kinase ROS (ROS1, Homo sapiens, UniProt P08922)

CCCOc1ccc([C@@H]2[C@@H](C(=O)O)[C@H](c3ccc4c(c3)OCO4)CN2CC(=O)Nc2c(CC)cccc2CC)cc1 — remaining binding (cell-free assay, competition with immobilised ligand; 1 µM): 90%
CN1CC(Oc2cnc(C#N)cc2-c2ccn3nc(NC(=O)C4CC4)cc3c2)C1 — inhibition (enzyme activity, inhibitor; 1 µM): 8%
Cc1ccc(C(=O)NCc2ccsc2)cc1C#Cc1cn(C(C)C)c2ncnc(N)c12 — activity vs control (enzyme activity, inhibitor; 1 µM): 92%
CCN(CC)CCNC(=O)c1c(C)[nH]c(/C=C2\C(=O)Nc3ccc(F)cc32)c1C — inhibition (enzyme activity, inhibitor; 0.3 µM): 4%
CNC(=O)c1cc(Oc2ccc(NC(=O)Nc3ccc(Cl)c(C(F)(F)F)c3)cc2)ccn1 — remaining signal (cell-free assay; 0.5 µM): 95.7%
CCN(CC)c1ccc(C2=NNC(=O)CC2C)cc1[N+](=O)[O-] (stereo not drawn) — remaining activity (enzyme activity, inhibitor; 10 µM): 106%
O=C1NC(=O)c2cc(Nc3ccc(F)cc3)c(Nc3ccc(F)cc3)cc21 — remaining signal (cell-free assay; 0.5 µM): 92%
COc1cc2ncnc(Nc3ccc(Oc4ccccc4)cc3C)c2cc1OC — inhibition (enzyme activity, inhibitor; 1 µM): 4%
N#CCCc1ccc2c(c1)-c1[nH]c3ccc([N+](=O)[O-])cc3c1CC(=O)N2 — remaining signal (cell-free assay; 0.5 µM): 71%
Cc1ccc(NC(=O)c2ccc(C)c(C(F)(F)F)c2)cc1C#Cc1nn(C2CCC(O)CC2)c2ncnc(N)c12 (stereo not drawn) — remaining signal (cell-free assay; 10 µM): 82%
Cc1c(NC(=O)c2cc(C(N)=O)nc3cc(F)ccc23)c(C(F)(F)F)nn1Cc1ccc(C#N)cc1 — remaining binding (cell-free assay, competition with immobilised ligand; 1 µM): 99%
CCOc1cc(-c2nncn2C)ccc1Nc1ncc2cc(C)nc(NCC(C)(C)C)c2n1 — inhibition (enzyme activity, inhibitor, FRET; 1 µM): 31%
COc1cc2c(N3CCN(C(=O)Nc4ccc(OC(C)C)cc4)CC3)ncnc2cc1OCCCN1CCCCC1 — remaining signal (cell-free assay; 0.5 µM): 90.1%
CCCS(=O)(=O)Nc1ccc(F)c(C(=O)c2c[nH]c3ncc(-c4ccc(Cl)cc4)cc23)c1F — inhibition (enzyme activity, inhibitor; 1 µM): < 10%
N#Cc1ccc(Nc2ccc3[nH]c(=O)[nH]c3c2)c(Cl)c1 — remaining binding (cell-free assay, competition with immobilised ligand; 1 µM): 100%
CC/C(=N\NC(=O)NCc1cccc(O)c1)c1ccc(O)c(C)c1O — inhibition (enzyme activity, inhibitor; 0.1 µM): 2.5%
O=C1NC(c2ccccn2)Sc2ccccc21 (stereo not drawn) — remaining binding (cell-free assay, competition with immobilised ligand; 1 µM): 95%
O=C(Nc1cnn(-c2csc(C(=O)NC3COC3)c2)c1)Nc1c(F)cccc1Cl — remaining activity (enzyme activity, inhibitor; 5 µM): 85.5%
CCOCCn1cc(C(=O)Nc2ccc(-n3nc(-c4cccnc4)cc3C(F)(F)F)cn2)ccc1=O — remaining binding (cell-free assay, competition with immobilised ligand; 1 µM): 100%
Cc1cc(NC(=O)c2cccc3cc(-c4cccc5[nH]nc(N)c45)ccc23)ccc1F — activity vs control (enzyme activity, inhibitor; 0.1 µM): 111%
F[C@@H]1CCN(c2nccc(-c3cnn4ncccc34)n2)C1 — remaining binding (binding; 1 µM): 88%
CCC(=O)N[C@H]1CC[C@@H](C(=O)N(C)c2ccc(-c3nc4ccccc4o3)cc2)C1 — remaining binding (cell-free assay, competition with immobilised ligand; 1 µM): 93%
Cc1ccc(Nc2nccc(N(C)c3ccc4c(C)n(C)nc4c3)n2)cc1S(N)(=O)=O — inhibition (enzyme activity, inhibitor; 0.3 µM): 3%
COCCOc1nc(-c2ccc(Cl)nc2)nc2c1CN(C(=O)c1ncn3ccccc13)CC2 — remaining binding (cell-free assay, competition with immobilised ligand; 0.1 µM): 100%
CC(C)(C)c1nc2c(s1)c1nc(N)ncc1c1ccc(NS(=O)(=O)c3c(F)cccc3F)c(F)c12 — remaining activity (enzyme activity, inhibitor, radiometric; 1 µM): 109%
CNCc1ccc(-c2cc(-c3nc(-c4ccc(S(=O)(=O)C(C)C)cc4)cnc3N)on2)cc1 — inhibition (enzyme activity, inhibitor; 0.4 µM): 0%
CC1=C(C#N)C(c2ccc3c(c2)c(NC(=O)c2ccccc2C)nn3C)C(C#N)=C(C)N1 — remaining binding (cell-free assay, competition with immobilised ligand; 1 µM): 100%
